Laboratory results as given in ChEMBL document CHEMBL1128425, “5-Methyl-1-(3-pyridylcarbamoyl)-1,2,3,5-tetrahydropyrrolo[2,3-f]indole: a novel 5-HT2C/5-HT2B receptor antagonist with improved affinity, selectivity, and oral activity” (J Med Chem, 1995).

What was measured:
[1] = biological target: T1, 5-hydroxytryptamine receptor 2C (Homo sapiens, UniProt P28335); test: (§1) Binding affinity against human 5-hydroxytryptamine 2C receptor expressed in 293 cells using [3H]mesulergine; assay type: cell-based, HEK293
T1 sequence (P28335 whole entry): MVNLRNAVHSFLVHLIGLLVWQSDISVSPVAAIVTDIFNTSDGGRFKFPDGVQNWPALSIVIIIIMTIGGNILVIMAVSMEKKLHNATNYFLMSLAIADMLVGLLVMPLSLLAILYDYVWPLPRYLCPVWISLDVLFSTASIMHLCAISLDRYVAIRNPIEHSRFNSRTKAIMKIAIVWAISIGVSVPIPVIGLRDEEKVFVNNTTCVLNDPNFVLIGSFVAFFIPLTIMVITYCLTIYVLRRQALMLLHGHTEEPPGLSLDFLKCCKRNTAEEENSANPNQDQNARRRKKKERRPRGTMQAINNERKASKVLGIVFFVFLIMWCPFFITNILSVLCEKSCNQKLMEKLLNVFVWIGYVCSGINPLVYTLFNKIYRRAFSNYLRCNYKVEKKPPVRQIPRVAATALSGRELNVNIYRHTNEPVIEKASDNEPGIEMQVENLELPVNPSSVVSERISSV
In short: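 Radioligand binding to cloned human receptor in 293 cells with [3H]mesulergine; values are means ± SEM of at least 3 determinations.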

[2] = biological target: 5-hydroxytryptamine receptor 2B (Rattus norvegicus, UniProt P30994); test: Inhibitory potency against rat stomach fundus 5-hydroxytryptamine 2B receptor; assay type: tissue-based; details: read-out: pA2 (converted)
5-hydroxytryptamine receptor 2B, sequence (P30994 whole entry): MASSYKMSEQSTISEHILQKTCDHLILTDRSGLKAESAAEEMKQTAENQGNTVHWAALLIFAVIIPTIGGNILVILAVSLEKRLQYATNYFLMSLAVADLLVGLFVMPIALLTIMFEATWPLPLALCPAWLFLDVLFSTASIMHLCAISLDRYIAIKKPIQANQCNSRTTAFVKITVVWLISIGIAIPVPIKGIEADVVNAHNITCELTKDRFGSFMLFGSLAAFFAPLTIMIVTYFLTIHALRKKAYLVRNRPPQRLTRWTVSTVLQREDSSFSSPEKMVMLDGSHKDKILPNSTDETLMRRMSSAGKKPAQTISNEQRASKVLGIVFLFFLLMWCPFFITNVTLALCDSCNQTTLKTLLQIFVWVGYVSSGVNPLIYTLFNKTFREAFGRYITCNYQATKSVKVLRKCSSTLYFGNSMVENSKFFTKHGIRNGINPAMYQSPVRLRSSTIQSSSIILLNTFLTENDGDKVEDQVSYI
In short: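 Functional antagonism in isolated rat stomach fundus, with contraction evoked by 5-HT as the agonist. Values are means ± SEM of n ≥ 3 determinations.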

[3] = system: Rattus norvegicus; test: In vivo potency to block hypolocomotion response to m-CPP in rat after oral administration; assay type: functional; details: read-out: ID50 (the source's name)
[4] = biological target: T1, 5-hydroxytryptamine receptor 2C; test: as §1; assay type: cell-based, HEK293; remark: listed apart in the source
In short: (§2)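 Radioligand binding at cloned human receptors expressed in 293 cells: [³H]ketanserin for 5-HT2A, [³H]mesulergine for 5-HT2C. Values are means ± SEM of n ≥ 3 determinations.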

[5] = biological target: 5-hydroxytryptamine receptor 2A (Homo sapiens, UniProt P28223); test: Binding affinity against human 5-hydroxytryptamine 2A receptor expressed in 293 cells using [3H]ketanserin; assay type: cell-based, HEK293; in short: as §2
5-hydroxytryptamine receptor 2A, sequence (P28223 whole entry): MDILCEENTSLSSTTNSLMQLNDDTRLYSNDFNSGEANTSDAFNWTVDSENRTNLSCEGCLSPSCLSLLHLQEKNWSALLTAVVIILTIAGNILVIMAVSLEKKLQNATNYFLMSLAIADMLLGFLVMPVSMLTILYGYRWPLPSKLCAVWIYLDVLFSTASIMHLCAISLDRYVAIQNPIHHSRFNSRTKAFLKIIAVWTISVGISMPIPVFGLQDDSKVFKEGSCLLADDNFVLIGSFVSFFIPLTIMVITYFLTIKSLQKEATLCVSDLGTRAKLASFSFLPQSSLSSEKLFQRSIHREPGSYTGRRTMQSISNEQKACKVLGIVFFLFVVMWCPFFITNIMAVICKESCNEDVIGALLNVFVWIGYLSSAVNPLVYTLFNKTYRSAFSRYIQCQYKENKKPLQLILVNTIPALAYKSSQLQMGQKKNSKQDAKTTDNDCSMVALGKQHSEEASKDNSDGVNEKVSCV

[6] = biological target: T2, Adenosine receptor A1 (Rattus norvegicus, UniProt P25099); test: Binding affinity against rat Adenosine A1 receptor
T2 sequence (P25099 whole entry): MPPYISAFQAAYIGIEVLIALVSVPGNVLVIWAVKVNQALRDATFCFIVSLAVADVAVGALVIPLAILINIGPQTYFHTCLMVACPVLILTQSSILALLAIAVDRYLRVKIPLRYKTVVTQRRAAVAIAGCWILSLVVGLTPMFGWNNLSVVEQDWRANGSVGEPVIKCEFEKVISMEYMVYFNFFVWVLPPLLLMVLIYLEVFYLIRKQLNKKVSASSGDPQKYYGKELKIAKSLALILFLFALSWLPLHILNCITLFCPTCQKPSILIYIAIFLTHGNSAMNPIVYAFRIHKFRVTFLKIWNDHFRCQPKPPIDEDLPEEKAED

[7] = biological target: 5-hydroxytryptamine receptor 1D (Cavia porcellus, UniProt Q60484); test: Binding affinity against guinea pig 5-hydroxytryptamine 1D receptor
5-hydroxytryptamine receptor 1D, sequence (Q60484 whole entry): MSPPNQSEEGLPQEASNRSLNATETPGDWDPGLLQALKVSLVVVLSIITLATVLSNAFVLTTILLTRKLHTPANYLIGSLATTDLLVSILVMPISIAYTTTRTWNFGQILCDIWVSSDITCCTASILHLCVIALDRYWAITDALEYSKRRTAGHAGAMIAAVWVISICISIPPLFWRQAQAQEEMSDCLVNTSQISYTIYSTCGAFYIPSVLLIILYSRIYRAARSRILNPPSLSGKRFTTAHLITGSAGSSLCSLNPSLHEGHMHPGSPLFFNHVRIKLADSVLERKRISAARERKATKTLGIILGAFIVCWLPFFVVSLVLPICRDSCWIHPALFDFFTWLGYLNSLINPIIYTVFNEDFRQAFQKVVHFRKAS

[8] = biological target: D(3) dopamine receptor (Homo sapiens, UniProt P35462); test: Binding affinity human Dopamine receptor D3 expressed in CHO cells using [125I]iodosulpiride; assay type: cell-based
D(3) dopamine receptor, sequence (P35462 whole entry): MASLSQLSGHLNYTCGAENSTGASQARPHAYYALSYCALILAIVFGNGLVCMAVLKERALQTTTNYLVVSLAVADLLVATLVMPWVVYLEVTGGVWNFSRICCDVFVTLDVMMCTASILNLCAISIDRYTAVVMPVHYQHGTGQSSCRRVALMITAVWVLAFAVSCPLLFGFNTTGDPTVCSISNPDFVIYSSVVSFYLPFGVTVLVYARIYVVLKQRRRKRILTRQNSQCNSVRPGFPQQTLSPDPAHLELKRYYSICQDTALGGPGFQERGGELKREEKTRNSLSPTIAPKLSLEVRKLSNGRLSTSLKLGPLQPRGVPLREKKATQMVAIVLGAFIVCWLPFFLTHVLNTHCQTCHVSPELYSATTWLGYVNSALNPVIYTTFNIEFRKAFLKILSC

[9] = biological target: Histamine H1 receptor (Cavia porcellus, UniProt P31389); test: Binding affinity against guinea pig H1 receptor
Histamine H1 receptor, sequence (P31389 whole entry): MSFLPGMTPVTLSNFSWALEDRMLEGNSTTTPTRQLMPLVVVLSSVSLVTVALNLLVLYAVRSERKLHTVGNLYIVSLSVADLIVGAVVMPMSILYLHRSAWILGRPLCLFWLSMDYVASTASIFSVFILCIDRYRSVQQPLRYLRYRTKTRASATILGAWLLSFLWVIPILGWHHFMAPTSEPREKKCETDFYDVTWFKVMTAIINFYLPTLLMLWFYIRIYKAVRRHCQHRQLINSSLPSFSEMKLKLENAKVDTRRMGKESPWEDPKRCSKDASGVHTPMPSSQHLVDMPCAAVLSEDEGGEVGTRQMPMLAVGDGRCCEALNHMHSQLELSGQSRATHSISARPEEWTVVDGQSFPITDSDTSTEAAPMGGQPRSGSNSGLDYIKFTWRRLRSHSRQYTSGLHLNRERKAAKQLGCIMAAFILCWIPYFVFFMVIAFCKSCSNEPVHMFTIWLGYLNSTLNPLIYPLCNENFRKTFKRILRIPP

[10] = biological target: 5-hydroxytryptamine receptor 1E (Homo sapiens, UniProt P28566); test: Binding affinity against human 5-hydroxytryptamine 1E receptor expressed in CHO cells; assay type: cell-based
5-hydroxytryptamine receptor 1E, sequence (P28566 whole entry): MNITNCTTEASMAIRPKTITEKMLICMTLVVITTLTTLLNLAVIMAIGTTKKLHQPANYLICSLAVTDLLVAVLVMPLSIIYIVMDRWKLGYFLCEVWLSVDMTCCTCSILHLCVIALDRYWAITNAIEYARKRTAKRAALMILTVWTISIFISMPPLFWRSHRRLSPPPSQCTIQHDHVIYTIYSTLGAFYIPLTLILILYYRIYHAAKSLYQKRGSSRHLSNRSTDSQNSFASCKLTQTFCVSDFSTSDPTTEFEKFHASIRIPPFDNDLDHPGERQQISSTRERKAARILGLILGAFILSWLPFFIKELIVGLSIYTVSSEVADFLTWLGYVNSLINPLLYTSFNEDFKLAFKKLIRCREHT
In short: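 Displacement binding at cloned human 5-HT1E receptors expressed in CHO cells, using [³H]-5-HT as radioligand.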

[11] = biological target: D(2) dopamine receptor (Homo sapiens, UniProt P14416); test: Binding affinity against human Dopamine receptor D2 expressed in CHO cells using [125I]iodosulpiride; assay type: cell-based
D(2) dopamine receptor, sequence (P14416 whole entry): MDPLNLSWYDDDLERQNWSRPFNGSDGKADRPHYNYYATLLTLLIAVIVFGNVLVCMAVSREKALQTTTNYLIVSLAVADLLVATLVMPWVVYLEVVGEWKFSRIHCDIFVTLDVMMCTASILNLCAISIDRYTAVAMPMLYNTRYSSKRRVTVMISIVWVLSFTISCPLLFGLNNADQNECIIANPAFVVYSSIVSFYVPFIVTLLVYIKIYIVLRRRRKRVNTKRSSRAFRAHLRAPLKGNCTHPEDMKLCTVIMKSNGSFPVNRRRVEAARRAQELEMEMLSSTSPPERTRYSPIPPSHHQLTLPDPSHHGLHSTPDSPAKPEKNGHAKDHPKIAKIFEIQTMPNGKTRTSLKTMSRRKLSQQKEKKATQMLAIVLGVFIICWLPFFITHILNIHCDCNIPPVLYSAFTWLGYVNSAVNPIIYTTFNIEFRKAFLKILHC

[12] = biological target: T3, Serotonin 3 (5-HT3) receptor (Rattus norvegicus, UniProt P35563+Q9JJ16); test: Binding affinity against rat 5-hydroxytryptamine 3 receptor; assay type: protein-complex assay
T3 sequence (P35563 whole entry): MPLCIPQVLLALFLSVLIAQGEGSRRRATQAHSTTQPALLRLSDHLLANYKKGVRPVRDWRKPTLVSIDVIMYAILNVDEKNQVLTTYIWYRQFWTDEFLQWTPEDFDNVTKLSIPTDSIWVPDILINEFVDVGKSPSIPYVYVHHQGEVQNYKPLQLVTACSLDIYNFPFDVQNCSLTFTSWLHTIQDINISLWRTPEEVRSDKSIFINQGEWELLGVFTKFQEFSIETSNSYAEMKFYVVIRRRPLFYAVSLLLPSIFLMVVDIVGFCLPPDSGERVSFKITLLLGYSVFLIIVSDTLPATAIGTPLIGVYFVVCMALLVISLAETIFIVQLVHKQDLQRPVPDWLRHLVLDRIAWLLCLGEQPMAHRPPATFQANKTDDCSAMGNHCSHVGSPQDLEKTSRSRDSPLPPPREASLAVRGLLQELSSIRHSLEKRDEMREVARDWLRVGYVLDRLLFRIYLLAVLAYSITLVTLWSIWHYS
T3 sequence (Q9JJ16 whole entry): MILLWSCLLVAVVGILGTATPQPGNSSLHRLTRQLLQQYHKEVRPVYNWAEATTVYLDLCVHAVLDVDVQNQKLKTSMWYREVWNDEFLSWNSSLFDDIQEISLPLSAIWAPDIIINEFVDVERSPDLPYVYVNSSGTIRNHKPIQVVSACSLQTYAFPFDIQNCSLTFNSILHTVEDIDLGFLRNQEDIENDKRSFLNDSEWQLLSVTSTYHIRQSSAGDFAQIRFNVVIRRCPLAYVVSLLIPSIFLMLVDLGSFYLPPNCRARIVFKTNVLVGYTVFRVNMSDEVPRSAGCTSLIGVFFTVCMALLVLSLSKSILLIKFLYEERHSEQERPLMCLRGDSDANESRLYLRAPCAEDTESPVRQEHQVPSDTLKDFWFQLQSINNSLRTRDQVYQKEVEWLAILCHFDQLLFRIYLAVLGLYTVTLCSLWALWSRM

[13] = biological target: T4, 5-hydroxytryptamine receptor 1A (Rattus norvegicus, UniProt P19327); test: Binding affinity against rat 5-hydroxytryptamine 1A receptor
T4 sequence (P19327 whole entry): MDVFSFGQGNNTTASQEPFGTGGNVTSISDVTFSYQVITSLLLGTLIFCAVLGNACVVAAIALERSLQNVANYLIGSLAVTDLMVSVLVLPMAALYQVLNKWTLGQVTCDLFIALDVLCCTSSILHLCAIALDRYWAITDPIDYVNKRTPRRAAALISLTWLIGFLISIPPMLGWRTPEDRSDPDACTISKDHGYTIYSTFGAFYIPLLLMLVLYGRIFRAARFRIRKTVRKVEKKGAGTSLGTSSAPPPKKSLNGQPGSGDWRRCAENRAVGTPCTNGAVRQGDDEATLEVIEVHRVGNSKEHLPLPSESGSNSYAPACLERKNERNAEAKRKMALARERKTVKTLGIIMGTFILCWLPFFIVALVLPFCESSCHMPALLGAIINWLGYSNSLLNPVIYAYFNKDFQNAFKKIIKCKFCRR

[14] = biological target: T5, Adrenergic receptor alpha-1 (Rattus norvegicus, UniProt P15823+P23944+P43140); test: Binding affinity against rat Alpha-1 adrenergic receptor; assay type: protein assay
T5 sequence (P15823 whole entry): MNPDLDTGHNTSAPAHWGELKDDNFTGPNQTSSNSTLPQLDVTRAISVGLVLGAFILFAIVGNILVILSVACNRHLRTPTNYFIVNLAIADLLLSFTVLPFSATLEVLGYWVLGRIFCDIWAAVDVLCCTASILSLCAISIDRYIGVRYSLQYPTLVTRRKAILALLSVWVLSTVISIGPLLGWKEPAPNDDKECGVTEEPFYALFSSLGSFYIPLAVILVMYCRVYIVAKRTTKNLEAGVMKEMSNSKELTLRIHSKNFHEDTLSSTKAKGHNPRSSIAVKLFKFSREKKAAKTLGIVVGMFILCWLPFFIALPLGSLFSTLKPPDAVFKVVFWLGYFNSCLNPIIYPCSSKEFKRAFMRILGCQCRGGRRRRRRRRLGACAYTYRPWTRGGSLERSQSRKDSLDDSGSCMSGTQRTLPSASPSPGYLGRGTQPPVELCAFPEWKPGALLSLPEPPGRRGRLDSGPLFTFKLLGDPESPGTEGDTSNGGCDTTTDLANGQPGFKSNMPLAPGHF
T5 sequence (P23944 whole entry): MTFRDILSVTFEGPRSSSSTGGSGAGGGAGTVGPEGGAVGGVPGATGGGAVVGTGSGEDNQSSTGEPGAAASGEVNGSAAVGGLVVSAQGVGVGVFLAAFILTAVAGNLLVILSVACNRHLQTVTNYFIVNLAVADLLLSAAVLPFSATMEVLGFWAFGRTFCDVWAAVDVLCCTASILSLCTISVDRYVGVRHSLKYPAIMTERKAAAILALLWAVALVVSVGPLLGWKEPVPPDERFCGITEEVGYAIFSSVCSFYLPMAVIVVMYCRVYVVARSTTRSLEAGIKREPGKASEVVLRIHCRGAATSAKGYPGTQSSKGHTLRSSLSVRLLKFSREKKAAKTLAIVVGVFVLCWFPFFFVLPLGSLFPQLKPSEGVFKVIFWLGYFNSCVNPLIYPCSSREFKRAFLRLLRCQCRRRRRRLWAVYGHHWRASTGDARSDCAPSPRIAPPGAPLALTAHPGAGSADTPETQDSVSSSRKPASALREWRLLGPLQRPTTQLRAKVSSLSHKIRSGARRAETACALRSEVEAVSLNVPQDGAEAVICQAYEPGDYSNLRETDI
T5 sequence (P43140 whole entry): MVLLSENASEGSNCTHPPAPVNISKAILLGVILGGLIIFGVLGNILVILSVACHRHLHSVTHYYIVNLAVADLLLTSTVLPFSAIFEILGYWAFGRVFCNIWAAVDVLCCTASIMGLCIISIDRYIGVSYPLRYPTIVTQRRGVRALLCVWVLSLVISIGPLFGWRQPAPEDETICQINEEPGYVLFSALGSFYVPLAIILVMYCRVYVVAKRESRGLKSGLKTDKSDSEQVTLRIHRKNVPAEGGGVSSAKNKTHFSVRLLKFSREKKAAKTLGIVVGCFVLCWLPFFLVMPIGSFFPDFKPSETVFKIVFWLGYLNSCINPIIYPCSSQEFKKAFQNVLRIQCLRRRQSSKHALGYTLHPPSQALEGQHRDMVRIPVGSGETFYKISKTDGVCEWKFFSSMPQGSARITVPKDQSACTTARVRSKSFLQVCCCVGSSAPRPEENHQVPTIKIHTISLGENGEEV

[15] = biological target: 5-hydroxytryptamine receptor 4 (Rattus norvegicus, UniProt Q62758); test: Binding affinity against rat 5-hydroxytryptamine 4 receptor
5-hydroxytryptamine receptor 4, sequence (Q62758 whole entry): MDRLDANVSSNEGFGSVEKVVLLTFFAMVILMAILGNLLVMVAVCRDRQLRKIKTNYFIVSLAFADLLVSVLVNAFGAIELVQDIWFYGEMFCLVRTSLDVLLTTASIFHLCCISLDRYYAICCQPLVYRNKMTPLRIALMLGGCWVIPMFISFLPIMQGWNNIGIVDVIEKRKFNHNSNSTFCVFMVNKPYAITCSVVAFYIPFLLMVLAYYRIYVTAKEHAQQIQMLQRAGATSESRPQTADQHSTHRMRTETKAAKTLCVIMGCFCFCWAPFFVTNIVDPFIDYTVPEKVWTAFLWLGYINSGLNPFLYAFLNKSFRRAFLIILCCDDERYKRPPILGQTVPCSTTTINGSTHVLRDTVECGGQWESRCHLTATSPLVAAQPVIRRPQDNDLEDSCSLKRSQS

| Structure (SMILES) | Kb [2] | ED50 [3] | Ki [4] | Ki [5] | further results |
| --- | --- | --- | --- | --- | --- |
| Cl.Cn1ccc2cc(NC(=O)Nc3cccnc3)ccc21 | 39.8 nM | 19.2 mg/kg |  |  | Ki [1]: 138 nM |
| Cn1ccc2c3c(ccc21)N(C(=O)Nc1cccnc1)CC3 | 17.8 nM |  | 66.1 nM | 2880 nM |  |
| Cn1ccc2cc3c(cc21)CCN3C(=O)Nc1cccnc1 | 3.31 nM | 5.5 mg/kg |  | 1620 nM | Ki [6]: > 50100 nM; Ki [7]: > 1000 nM; Ki [8]: > 10000 nM; Ki [9]: > 10000 nM; Ki [10]: > 5010 nM; Ki [11]: > 10000 nM; Ki [12]: > 10000 nM; Ki [13]: > 10000 nM; Log Ki [14]: > -5; Ki [15]: 5010 nM |
| Cn1ccc2cc3c(cc21)CCCN3C(=O)Nc1cccnc1 | 53.7 nM |  | 4070 nM | > 6310 nM |  |
| Cn1ccc2c3c(ccc21)N(C(=O)Nc1cccnc1)CCC3 | 60.3 nM |  | > 6310 nM | > 6310 nM |  |
